For series [1], the system named is HT-1080. The experiment in a line: Induction of apoptosis in human HT1080 cells assessed as increase in procaspase-3 cleavage at 10 uM pretreated with rapamycin for 1 hr prior to compound addition measured after 24 hrs by Western blotting analysis. The series is classed as functional, cell-based. Put shortly:
(§1)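 HT1080 cells pretreated 1 h with 1 mM 3MA or 1 nM rapamycin, then co-incubated with 10 μM for 24 h. Adherent and floating cells lysed in Hepes pH 7.4/Triton buffer. 12% SDS-PAGE, nitrocellulose, antibodies against Fas, FADD, caspase-8, caspase-3, PARP and ICAD, ECL detection. Densities normalized to β-actin; n = 3.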

Series [2] has as its system HT-1080. Description: Induction of autophagy in human HT1080 cells assessed as conversion from LC31to LC32 at 10 uM pretreated with 3MA for 1 hr prior to compound addition measured after 24 hrs by Western blotting analysis. The series is classed as functional, cell-based. Put shortly: (§2)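 HT1080 cells pretreated 1 h with 1 mM 3MA or 1 nM rapamycin, then 10 μM added for 24 h. Adherent and floating cells lysed in Hepes pH 7.4/Triton buffer. Equal protein on 12% SDS-PAGE and nitrocellulose, probed for beclin 1 and LC3, ECL detection. Normalized to β-actin, n = 3.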

The subject of the next series is PBMC. The experiment in a line: Cytotoxicity against human PBMC at 10 to 80 uM after 24 to 48 hrs by MTT assay. The series is classed as cell-based. In outline:
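PBMC from fresh blood of three healthy male donors. Blood diluted 1:3 in PBS, layered on Ficoll-Hypaque (1.077 g/mL), spun 900g 30 min. Band washed 400g 10 min, cells resuspended in complete RPMI-1640 in 96-well plates. Treated with 0, 10, 20, 40 or 80 μM for 24 and 48 h, then MTT. Means ± SD of three independent experiments.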

Series [3] relates to HT-1080. Description: Induction of apoptosis in human HT1080 cells assessed as upregulation of FADD protein expression at 10 uM pretreated with rapamycin for 1 hr prior to compound addition measured after 24 hrs by Western blotting analysis. The series is classed as functional, cell-based. In outline:
as §1

The subject of series [4] is HT-1080. The experiment in a line: Induction of apoptosis in human HT1080 cells assessed as appearance of granular apoptotic bodies at 10 uM after 24 hrs by acridine orange staining-based fluorescence microscopic analysis. The series is classed as functional, cell-based. In outline:
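HT1080 cells, 2 × 10^4/well, cultured 24 h, then exposed to 10 μM for 24 h. Stained with acridine orange 20 μg/mL for 15 min in the dark and examined by fluorescence microscopy at 200×.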

For series [5], the system named is HT-1080. The experiment in a line: Induction of apoptosis in human HT1080 cells expressing beclin 1 siRNA assessed as increase in FAS protein expression at 10 uM after 24 hrs by Western blotting analysis relative to control. The series is classed as functional, cell-based. In outline:
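Beclin 1 or nonspecific siRNA transfected into HT1080 cells (5 × 10^5 seeded a day earlier; transfection mixture for 7 h at 37 °C, then normal medium, 24 h before harvest). Cells then got 10 μM for 24 h. Adherent plus floating cells lysed in Hepes pH 7.4/Triton buffer at 4 °C for 60 min. Equal protein on 12% SDS-PAGE, nitrocellulose, ECL. Bands normalized to β-actin, n = 3.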

Series [6] concerns HT-1080. Description: Induction of autophagy in human HT1080 cells assessed as upregulation of beclin 1 at 10 uM pretreated with rapamycin for 1 hr prior to compound addition measured after 24 hrs by Western blotting analysis. The series is classed as functional, cell-based. Put shortly:
as §2

The test system of another series is A549. The experiment in a line: Cytotoxicity against human A549 cells assessed as growth inhibition after 24 hrs by MTT assay. The series is classed as functional, cell-based. Put shortly:
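Seeded 0.8 × 10^4 cells/well, cultured 24 h, then exposed to 0, 10, 20, 40 or 80 μM for 24 h (DMSO <0.05%) in RPMI 1640 or MEM with 10% FBS. Adherent lines rinsed with PBS, given MTT 2 h at 37 °C. Suspension lines (U937, HL60) given MTT 2 h, then centrifuged. Formazan dissolved in DMSO, A492 read. Inhibition % = (control − sample)/(control − blank) × 100.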

Series [7] concerns HT-1080. Description: Induction of apoptosis in human HT1080 cells expressing beclin 1 siRNA assessed as ICAD downregulation at 10 uM after 24 hrs by Western blotting relative to control. The series is classed as functional, cell-based. In outline: (§3)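 5 × 10^5 HT1080 cells transfected with beclin 1 or nonspecific siRNA using TranSmarter for 7 h at 37 °C, then kept 24 h in normal medium. Treated with 10 μM for 24 h and lysed. Proteins assessed by Western blot with β-actin normalization and compared with nonspecific-siRNA groups.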

Series [8] deals with HT-1080. Description: Induction of apoptosis in human HT1080 cells expressing beclin 1 siRNA assessed as increase in FADD protein expression at 10 uM after 24 hrs by Western blotting analysis relative to control. The series is classed as functional, cell-based. In outline: as §3
The test system of series [9] is HT-1080. The experiment in a line: Induction of autophagy in human HT1080 cells assessed as autophagic vacuole formation at 10 uM pretreated with 3MA for 1 hr prior to compound addition measured after 24 hrs by MDC staining-based FACS flow cytometric analysis. The series is classed as functional, cell-based. In outline:
(§4)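 HT1080 cells seeded at 3 × 10^5 per flask and grown 24 h. Pretreated 1 h with 1 mM 3MA or 1 nM rapamycin, then 10 μM for 24 h. Collected cells stained with 0.05 mM MDC at 37 °C for 1 h. MDC-positive ratio measured by flow cytometry, n = 3, mean ± SD.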

Series [10] relates to HT-1080. Description: Cytotoxicity against human HT1080 cells assessed as growth inhibition after 12 to 72 hrs by MTT assay. The series is classed as functional, cell-based.
Series [11] concerns HT-1080. The experiment in a line: Induction of apoptosis in human HT1080 cells assessed as increase in apoptotic ratio at 10 uM pretreated with 3MA for 1 hr prior to compound addition measured after 24 hrs by propidium iodide staining-based FACS flow cytometric analysis. The series is classed as functional, cell-based.
The subject of series [12] is HT-1080. The experiment in a line: Induction of autophagy in human HT1080 cells assessed as increase in autophagolysosomes at 10 uM by MDC staining-based fluorescence microscopic analysis. The series is classed as functional, cell-based. Put shortly: (§5)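 HT1080 cells at 2 × 10^4 per well, cultured 24 h, then given 10 μM for 24 h. Stained with 0.05 mM MDC at 37 °C for 1 h. Autophagolysosomes viewed by fluorescence microscopy at 200×.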

Series [13] concerns HT-1080. The experiment in a line: Cytotoxicity against human HT1080 cells assessed as growth inhibition at 10 uM pretreated with rapamycin for 1 hr prior to compound addition measured after 24 hrs by MTT assay. The series is classed as functional, cell-based. Put shortly: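 HT1080 seeded 0.8 × 10^4 cells/well. MTT 2 h at 37 °C, formazan in DMSO, A492 read. Inhibition % calculated against untreated and blank wells.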

Series [14] has as its system HT-1080. The experiment in a line: Induction of apoptosis in human HT1080 cells assessed as increase in procaspase-8 cleavage at 10 uM pretreated with rapamycin for 1 hr prior to compound addition measured after 24 hrs by Western blotting analysis. The series is classed as functional, cell-based. Put shortly: as §1
Series [15] deals with HT-1080. The experiment in a line: Induction of autophagy in human HT1080 cells assessed as increase in autophagolysosomes at 10 uM after 24 hrs by MDC staining-based fluorescence microscopic analysis (reference value: 2.65 +/- 0.12%). The series is classed as functional. Put shortly: as §5
In series [16] the test system is HT-1080. The experiment in a line: Induction of apoptosis in human HT1080 cells assessed as increase in PARP cleavage at 10 uM pretreated with rapamycin for 1 hr prior to compound addition measured after 24 hrs by Western blotting analysis. The series is classed as functional, cell-based. Put shortly: as §1
Series [17] has as its system HT-1080. The experiment in a line: Induction of autophagy in human HT1080 cells assessed as autophagic vacuole formation at 10 uM pretreated with rapamycin for 1 hr prior to compound addition measured after 24 hrs by MDC staining-based FACS flow cytometric analysis. The series is classed as functional, cell-based. Put shortly:
as §4

Active and inactive are the calls of the source. No cut-off for these calls is given here.

For the compound `C=C1C(=O)O[C@@H]2C[C@@]1(C)[C@@H]1C(=O)[C@]3(O)O[C@]14[C@@]2(C)OC(=O)[C@@]4(O)CC[C@H]1[C@H]3[C@H](O)C=C2CC=CC(=O)[C@@]21C` [PHYSALIN A], the outcome in the series on HT-1080 [1], in the series on HT-1080 [2], in the series with HT-1080 [3], in the series on HT-1080 [9], in the series on HT-1080 [14] and with HT-1080 [16] was inactive. For the same compound, the Activity result was “Non-toxic” with PBMC and 26.7% in the series on HT-1080 [15]. The result with HT-1080 [4], with HT-1080 [5], in the series with HT-1080 [6], with HT-1080 [7], in the series with HT-1080 [8] and with HT-1080 [11] was Active. Also, the outcome in the series on HT-1080 [12] and with HT-1080 [17] was Active. The “growth inhibition (GI)” value in the series with A549 and with HT-1080 [10] was “Dose-dependent effect” throughout. Besides, in the series with HT-1080 [13], the “growth inhibition (GI)” value is “inactive”.

These data come from ChEMBL document CHEMBL2380219, “Physalin A induces apoptotic cell death and protective autophagy in HT1080 human fibrosarcoma cells” (J Nat Prod, 2013).
